Experiments:
Liver microsome [1] = experiment: Drug metabolism in beagle dog liver microsomes assessed as 5beta-hydroxylcinobufagin formation at 100 uM at 37 degC after 30 mins by UFLC-ESI-MS analysis in presence of NADPH-generating system; type: ADME, Canis lupus familiaris; conditions: 0.5 h
How it was run: (§1)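 Liver microsomes (0.3 mg protein/ml) incubated with 100 µM substrate at 37°C for 30 min, in 100 mM potassium phosphate pH 7.4 with NADPH-generating system (1 mM NADP+, 10 mM glucose 6-phosphate, 1 unit/ml G6PDH, 4 mM MgCl2). Acetonitrile ≤1% final. Stopped with ice-cold acetonitrile and centrifuged. Metabolites identified by UFLC-ESI-MS and quantified by UFLC-DAD at 294 nm against authentic standard curves.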

Liver microsome [2] = experiment: Drug metabolism in human liver microsomes assessed as 5beta-hydroxylcinobufagin formation at 100 uM at 37 degC after 30 mins […] in presence of 50 uM triethylenethiophosphoramide CYP2B6 inhibitor; type: ADME; conditions: 0.5 h
Liver microsome [3] = experiment: Drug metabolism in human liver microsomes assessed as 1alpha-hydroxylcinobufagin formation per mg of protein at 100 uM at 37 degC […] by UFLC-ESI-MS analysis; type: ADME; conditions: 0.5 h
Liver microsome [4] = experiment: Drug metabolism in beagle dog liver microsomes assessed as 1alpha-hydroxylcinobufagin formation at 100 uM at 37 degC after 30 mins by UFLC-ESI-MS analysis in presence of 10 uM sulfaphenazole CYP2C9 inhibitor; type: ADME, Canis lupus familiaris; conditions: 0.5 h
How it was run: (§2)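 Chemical inhibition: selective P450 inhibitors (furafylline, sulfaphenazole, ketoconazole) added to liver microsome incubations in 100 mM potassium phosphate pH 7.4 with NADPH-generating system at 37°C. Hydroxylated metabolite formation quantified by UFLC at 294 nm against standards. Mean ± S.D. of three experiments in duplicate.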

[5] = Drug metabolism in cynomolgus monkey liver microsomes assessed as 1alpha-hydroxylcinobufagin formation at 100 uM at 37 degC after 30 mins by UFLC-ESI-MS analysis in presence of 10 uM sulfaphenazole CYP2C9 inhibitor; type: ADME, Macaca fascicularis; conditions: 0.5 h; how it was run: as §2
Liver microsome [6] = experiment: Drug metabolism in human liver microsomes assessed as 1alpha-hydroxylcinobufagin formation at 100 uM at 37 degC after 30 mins […] in presence of 50 uM triethylenethiophosphoramide CYP2B6 inhibitor; type: ADME; conditions: 0.5 h
Liver microsome [7] = experiment: Drug metabolism in human liver microsomes assessed as 1alpha-hydroxylcinobufagin formation at 100 uM […] by UFLC-ESI-MS analysis; type: ADME; conditions: 0.5 h, read-out: Km(app)
Liver [8] = experiment: Ratio of Vmax/Km in Swiss-Hauschka (ICR) mouse liver microsomes assessed as 1alpha-hydroxylcinobufagin formation at 100 uM […] by UFLC-ESI-MS analysis; type: ADME; conditions: 0.5 h
Liver microsome [9] = experiment: Ratio of Vmax/Km in human liver microsomes assessed as 1alpha-hydroxylcinobufagin formation at 100 uM […] by UFLC-ESI-MS analysis; type: ADME; conditions: 0.5 h
Liver microsome [10] = experiment: Drug metabolism in beagle dog liver microsomes assessed as 1alpha-hydroxylcinobufagin formation at 100 uM at 37 degC after 30 mins by UFLC-ESI-MS analysis in presence of 1 uM ketoconazole CYP3A4 inhibitor; type: ADME, Canis lupus familiaris; conditions: 0.5 h; how it was run: as §2
Liver microsome [11] = experiment: Drug metabolism in beagle dog liver microsomes assessed as 1alpha-hydroxylcinobufagin formation at 100 uM at 37 degC after 30 mins by UFLC-ESI-MS analysis in presence of 10 uM furafylline CYP1A2 inhibitor; type: ADME, Canis lupus familiaris; conditions: 0.5 h; how it was run: as §2
[12] = Drug metabolism in cynomolgus monkey liver microsomes assessed as 1alpha-hydroxylcinobufagin formation at 100 uM at 37 degC after 30 mins by UFLC-ESI-MS analysis in presence of 1 uM ketoconazole CYP3A4 inhibitor; type: ADME, Macaca fascicularis; conditions: 0.5 h; how it was run: as §2
Liver microsome [13] = experiment: Drug metabolism in human liver microsomes assessed as 1alpha-hydroxylcinobufagin formation at 100 uM at 37 degC after 30 mins […] in presence of 20 uM omeprazole CYP2C19 inhibitor; type: ADME; conditions: 0.5 h
Liver microsome [14] = experiment: Drug metabolism in beagle dog liver microsomes assessed as 1alpha-hydroxylcinobufagin formation at 100 uM at 37 degC after 30 mins by UFLC-ESI-MS analysis in presence of NADPH-generating system; type: ADME, Canis lupus familiaris; conditions: 0.5 h; how it was run: as §1
Liver microsome [15] = experiment: Drug metabolism in human liver microsomes assessed as 1alpha-hydroxylcinobufagin formation at 100 uM at 37 degC after 30 mins […] in presence of 10 uM sulfaphenazole CYP2C9 inhibitor; type: ADME; conditions: 0.5 h
[16] = Drug metabolism in Colony-bred Chinese Bama minipig liver microsomes assessed as 1alpha-hydroxylcinobufagin formation at 100 uM at 37 degC after 30 mins by UFLC-ESI-MS analysis in presence of 10 uM furafylline CYP1A2 inhibitor; type: ADME, Sus scrofa; conditions: pig, 0.5 h; how it was run: as §2
Liver microsome [17] = experiment: Drug metabolism in beagle dog liver microsomes assessed as 5beta-hydroxylcinobufaginn formation per mg of protein at 100 uM at 37 degC after 30 mins by UFLC-ESI-MS analysis; type: ADME, Canis lupus familiaris; conditions: 0.5 h; how it was run: as §1
Liver microsome [18] = experiment: Drug metabolism in human liver microsomes assessed as 5beta-hydroxylcinobufagin formation at 100 uM at 37 degC after 30 mins by UFLC-ESI-MS analysis in presence of NADPH-generating system; type: ADME; conditions: 0.5 h
How it was run: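 CB (100 µM; acetonitrile ≤1% final) was incubated with pooled HLM (0.3 mg/ml) plus NADPH-generating system (1 mM NADP+, 10 mM glucose 6-phosphate, 1 unit/ml G6PDH, 4 mM MgCl2) in pH 7.4 phosphate buffer at 37°C for 30 min. Products were identified by UFLC-ESI-MS and quantified by UFLC-DAD at 294 nm.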

[19] = Drug metabolism in cynomolgus monkey liver microsomes assessed as 5beta-hydroxylcinobufagin formation at 100 uM at 37 degC after 30 mins by UFLC-ESI-MS analysis in presence of NADPH-generating system; type: ADME, Macaca fascicularis; conditions: 0.5 h; how it was run: as §1
[20] = Drug metabolism in Swiss-Hauschka (ICR) mouse liver microsomes assessed as 5beta-hydroxylcinobufaginn formation at 100 uM at 37 degC after 30 mins by UFLC-ESI-MS analysis; type: ADME; conditions: 0.5 h, read-out: Km(app); how it was run: as §1
Liver [21] = experiment: Ratio of Vmax/Km in Swiss-Hauschka (ICR) mouse liver microsomes assessed as 5beta-hydroxylcinobufaginn formation at 100 uM […] by UFLC-ESI-MS analysis; type: ADME; conditions: 0.5 h
Liver microsome [22] = experiment: Drug metabolism in human liver microsomes assessed as 1alpha-hydroxylcinobufagin formation at 100 uM at 37 degC after 30 mins […] in presence of 2 uM montelukast CYP2C8 inhibitor; type: ADME; conditions: 0.5 h
Liver microsome [23] = experiment: Drug metabolism in human liver microsomes assessed as 5beta-hydroxylcinobufagin formation at 100 uM at 37 degC after 30 mins by UFLC-ESI-MS analysis in presence of 20 uM omeprazole CYP2C19 inhibitor; type: ADME; conditions: 0.5 h
How it was run: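 Pooled human liver microsomes (10 donors, both sexes) in 100 mM potassium phosphate pH 7.4 were incubated with CB and a selective P450 inhibitor. Reaction was started with NADPH-generating system after 3 min preincubation at 37°C and stopped with ice-cold acetonitrile. Hydroxylated products were quantified by UFLC-DAD at 294 nm; three experiments in duplicate.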

Liver microsome [24] = experiment: Drug metabolism in human liver microsomes assessed as 1alpha-hydroxylcinobufagin formation at 100 uM at 37 degC after 30 mins […] in presence of 1 uM ketoconazole CYP3A4 inhibitor; type: ADME; conditions: 0.5 h
[25] = Drug metabolism in Swiss-Hauschka (ICR) mouse liver microsomes assessed as 1alpha-hydroxylcinobufagin formation at 100 uM at 37 degC after 30 mins by UFLC-ESI-MS analysis in presence of 10 uM sulfaphenazole CYP2C9 inhibitor; type: ADME; conditions: 0.5 h; how it was run: as §2

For `CC(=O)O[C@H]1[C@H]2O[C@]23[C@@H]2CC[C@@H]4C[C@@H](O)CC[C@]4(C)[C@H]2CC[C@]3(C)[C@H]1c1ccc(=O)oc1` [CINOBUFAGIN], the Drug metabolism (Liver microsome [1]) was “metabolite_detected”, the Drug metabolism (Liver microsome [2]) was “metabolite_detected” and the Vmax (Liver microsome [3]) was 0.59 nmol/min/mg. The Drug metabolism (Liver microsome [4]) was “metabolite_detected”, the Drug metabolism [5] was “metabolite_detected” and the Drug metabolism (Liver microsome [6]) was “metabolite_detected”. It also gave a Km (Liver microsome [7]) of 12.5 µM, a Vmax/Km (Liver [8]) of 595 µL/min/mg and a Vmax/Km (Liver microsome [9]) of 47.2 µL/min/mg. The Drug metabolism (Liver microsome [10]) was “metabolite_not_detected”, the Drug metabolism (Liver microsome [11]) was “metabolite_detected” and the Drug metabolism [12] was “metabolite_not_detected”. For the same molecule, the Drug metabolism (Liver microsome [13]) was “metabolite_detected”, the Drug metabolism (Liver microsome [14]) was “metabolite_detected” and the Drug metabolism (Liver microsome [15]) was “metabolite_detected”. The Drug metabolism [16] was “metabolite_detected”, the Vmax (Liver microsome [17]) was 0.44 nmol/min/mg and the Drug metabolism (Liver microsome [18]) was “metabolite_detected”. The Drug metabolism [19] was “metabolite_detected”, the Km [20] was 10.1 µM and the Vmax/Km (Liver [21]) was 644.6 µL/min/mg. The Drug metabolism (Liver microsome [22]) was “metabolite_detected”, the Drug metabolism (Liver microsome [23]) was “metabolite_detected” and the Drug metabolism (Liver microsome [24]) was “metabolite_not_detected”. For the same molecule, the Drug metabolism [25] was “metabolite_detected”.

Reference: ChEMBL document CHEMBL3526081 (Drug Metab Dispos, 2011)
